Active and inactive are the calls of the source. The calls are words filed in the database; no cut-off is given here.
Tests used:
[1] = Displacement of [3H]nisoxetine from Sprague-Dawley rat brain NET after 180 mins by liquid scintillation counting method
How it was run: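 Frontal cortex membranes from male Sprague-Dawley rats in 50 mM Tris, 120 mM NaCl, 5 mM KCl, pH 7.4. […] Nonspecific binding with 1 μM desipramine. Methanol level held constant across tubes. Filtered on GF/B filters in 0.05% PEI.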

[2] = target: Sodium-dependent dopamine transporter (Rattus norvegicus, UniProt P23977); test: Displacement of [3H]WIN35428 from Sprague-Dawley rat brain DAT after 120 mins by liquid scintillation counting method
How it was run: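 Rat striatal membranes (male Sprague-Dawley) in sucrose phosphate buffer pH 7.4. […] Terminated by filtration on GF/B filters presoaked in 0.05% PEI, then scintillation counting.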

Homo sapiens = species: Homo sapiens; test: Selectivity ratio of Ki for human DAT […] mutant expressed in African green monkey COS7 cells to Ki for wild type human DAT expressed in African green monkey COS7 cells; assay type: cell-based
How it was run: (§1)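 Whole COS7 cells transiently expressing human DAT WT or the Y156F mutant, washed in ice-cold uptake buffer. Incubated with [³H]WIN 35,428 and inhibitor (1 nM–1 mM, 12 concentrations) at 5 °C to equilibrium (>90 min). Triplicates. Ki from IC50 by nonlinear regression and Cheng–Prusoff. Ratio is Y156F Ki over WT Ki.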

[3] = Inhibition of […] uptake at human DAT […] mutant expressed in African green monkey COS7 cells after 90 mins; assay type: cell-based; how it was run: as §1
[4] = target: Sodium-dependent serotonin transporter (Rattus norvegicus, UniProt P31652); test: Displacement of [3H]citalopram from Sprague-Dawley rat brain SERT after 60 mins by liquid scintillation counting method
How it was run: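 Male Sprague-Dawley rat brain stem membranes in 50 mM Tris with 120 mM NaCl and 5 mM KCl, pH 7.4. […] Nonspecific binding with 10 μM fluoxetine. Filtered on GF/B filters presoaked in 0.3% PEI, scintillation counted.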

[5] = target: T1, Sodium-dependent dopamine transporter (Homo sapiens, UniProt Q01959); test: Inhibition of […] uptake at wild type human DAT expressed in African green monkey COS7 cells after 90 mins; assay type: cell-based; how it was run: as §1
[6] = target: T1, Sodium-dependent dopamine transporter; test: Inhibition of [3H]DA uptake at wild type human DAT expressed in African green monkey COS7 cells after 5 mins by beta scintillation counting method; assay type: cell-based
How it was run: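 COS7 cells transiently transfected with synthetic human DAT and assayed 2 days later. Preincubated with inhibitor (1 nM–1 mM, 12 concentrations) in HEPES uptake buffer pH 7.4 containing ascorbate and a COMT inhibitor. 6–10 nM [³H]DA added for 5 min at rt. Nonspecific uptake with 1 μM nomifensine. Cells lysed in SDS and scintillation counted. Run in triplicate. Ki from IC50 by Cheng–Prusoff.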

[7] = target: Voltage-gated inwardly rectifying potassium channel KCNH2 (Homo sapiens, UniProt Q12809); test: Displacement of [3H]Dofetilide from human ERG expressed in HEK cells after 180 mins by scintillation counting method; assay type: cell-based
[8] = Selectivity ratio of IC50 for human ERG expressed in HEK cells to Ki for Sprague-Dawley rat brain DAT; assay type: cell-based
Mus musculus [9] = test: Effect on execution of behavioral task in Swiss Webster mouse assessed as overall group response rate at 0.3 to 30 mg/kg, ip relative to control; assay type: organism-based; conditions: in vivo
How it was run: (§2)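 Testing began after ≥85% correct responding on 4 consecutive sessions. Test drug given i.p. at 0.1–30 mg/kg, 5 or 30 min before the session, with 10 consecutive responses on either lever reinforced. ED50 taken from a linear fit. Response rate expressed as % of saline. 6 mice.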

Liver = test: Metabolic stability in mouse liver microsomes assessed as parent compound remaining at 10 uM after 1 hr in presence of NADPH by LC/MS/MS analysis; assay type: ADME, microsome
How it was run: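 Mouse liver microsomes at 0.5 mg/mL with test compound at 10 μM final, in 100 mM potassium phosphate pH 7.4 with an NADPH regenerating system (1.3 mM NADPH). Reaction started by adding microsomes. Controls run without cofactor. Parent remaining measured by LC/MS/MS on a C18 column with formic acid/acetonitrile gradient. Triplicate.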

Mus musculus [10] = test: Decrease in locomotory activity in Swiss Webster mouse at 3 to 30 mg/kg, ip after 1 hr relative to control; assay type: functional, organism-based
How it was run: (§3)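 Male Swiss Webster mice, ambulatory activity counted in 40 cm³ clear acrylic chambers over a 1 h session with no prior habituation. Drug given i.p. at 1 mL/kg immediately before the session. 6 mice per dose, each used once. Analysed by ANOVA then Dunnett's test against vehicle.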

Mus musculus [11] = test: Effect on discriminating cocaine from saline in Swiss Webster mouse assessed as cocaine lever response at 0.3 to 30 mg/kg, ip administered 5 to 30 mins prior to training session relative to control; assay type: functional; how it was run: as §2
Mus musculus [12] = test: Decrease in locomotory activity in Swiss Webster mouse at 56 mg/kg, ip after 1 hr relative to control; assay type: functional; design: scale not given: the % may be the effect or the level left; how it was run: as §3

T1 sequence (Q01959 whole entry): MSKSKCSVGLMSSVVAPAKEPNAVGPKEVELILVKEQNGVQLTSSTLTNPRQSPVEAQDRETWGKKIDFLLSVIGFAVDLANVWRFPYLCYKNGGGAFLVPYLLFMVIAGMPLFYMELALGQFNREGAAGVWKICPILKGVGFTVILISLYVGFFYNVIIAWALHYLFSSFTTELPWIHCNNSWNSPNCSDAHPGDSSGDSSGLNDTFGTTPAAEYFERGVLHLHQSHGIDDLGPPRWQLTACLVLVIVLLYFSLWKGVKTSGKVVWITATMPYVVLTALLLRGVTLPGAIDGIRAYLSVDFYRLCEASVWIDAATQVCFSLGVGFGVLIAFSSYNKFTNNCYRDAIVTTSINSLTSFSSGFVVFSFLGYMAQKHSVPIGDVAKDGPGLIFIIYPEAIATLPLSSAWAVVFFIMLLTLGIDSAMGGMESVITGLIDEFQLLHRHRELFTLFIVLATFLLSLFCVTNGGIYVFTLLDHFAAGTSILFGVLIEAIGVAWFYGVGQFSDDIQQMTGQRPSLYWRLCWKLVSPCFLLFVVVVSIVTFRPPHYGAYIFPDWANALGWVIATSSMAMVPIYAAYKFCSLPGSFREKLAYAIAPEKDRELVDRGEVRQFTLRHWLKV
Chain of Voltage-gated inwardly rectifying potassium channel KCNH2 (Q12809 whole entry): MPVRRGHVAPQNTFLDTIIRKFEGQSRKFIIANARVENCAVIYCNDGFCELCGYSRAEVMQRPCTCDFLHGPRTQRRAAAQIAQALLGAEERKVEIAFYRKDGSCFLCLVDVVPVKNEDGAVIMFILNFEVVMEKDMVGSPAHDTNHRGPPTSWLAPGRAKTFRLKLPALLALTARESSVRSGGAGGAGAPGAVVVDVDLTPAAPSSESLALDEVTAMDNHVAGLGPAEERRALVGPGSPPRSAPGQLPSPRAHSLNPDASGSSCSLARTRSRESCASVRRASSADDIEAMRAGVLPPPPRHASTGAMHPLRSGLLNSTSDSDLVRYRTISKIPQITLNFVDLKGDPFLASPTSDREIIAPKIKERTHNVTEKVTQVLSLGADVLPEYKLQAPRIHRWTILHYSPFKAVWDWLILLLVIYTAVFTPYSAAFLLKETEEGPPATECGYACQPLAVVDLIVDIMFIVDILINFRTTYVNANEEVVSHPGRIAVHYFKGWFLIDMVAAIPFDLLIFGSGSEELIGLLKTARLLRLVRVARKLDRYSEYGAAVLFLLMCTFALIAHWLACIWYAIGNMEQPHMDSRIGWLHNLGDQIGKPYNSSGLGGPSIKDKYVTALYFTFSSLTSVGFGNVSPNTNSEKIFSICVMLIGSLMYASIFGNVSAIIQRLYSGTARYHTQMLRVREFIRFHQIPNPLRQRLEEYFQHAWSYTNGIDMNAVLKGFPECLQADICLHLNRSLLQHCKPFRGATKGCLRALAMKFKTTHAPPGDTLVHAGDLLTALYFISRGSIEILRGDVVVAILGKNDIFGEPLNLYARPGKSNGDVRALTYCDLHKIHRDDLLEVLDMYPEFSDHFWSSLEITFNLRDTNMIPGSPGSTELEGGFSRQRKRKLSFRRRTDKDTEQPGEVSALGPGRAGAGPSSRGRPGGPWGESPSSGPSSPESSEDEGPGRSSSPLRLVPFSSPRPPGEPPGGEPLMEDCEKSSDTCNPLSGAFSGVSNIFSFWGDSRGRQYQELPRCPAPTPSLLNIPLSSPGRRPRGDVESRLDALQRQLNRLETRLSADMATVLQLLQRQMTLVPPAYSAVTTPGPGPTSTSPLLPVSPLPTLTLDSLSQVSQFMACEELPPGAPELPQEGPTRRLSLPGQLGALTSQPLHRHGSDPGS
Chain of Sodium-dependent serotonin transporter (P31652 whole entry): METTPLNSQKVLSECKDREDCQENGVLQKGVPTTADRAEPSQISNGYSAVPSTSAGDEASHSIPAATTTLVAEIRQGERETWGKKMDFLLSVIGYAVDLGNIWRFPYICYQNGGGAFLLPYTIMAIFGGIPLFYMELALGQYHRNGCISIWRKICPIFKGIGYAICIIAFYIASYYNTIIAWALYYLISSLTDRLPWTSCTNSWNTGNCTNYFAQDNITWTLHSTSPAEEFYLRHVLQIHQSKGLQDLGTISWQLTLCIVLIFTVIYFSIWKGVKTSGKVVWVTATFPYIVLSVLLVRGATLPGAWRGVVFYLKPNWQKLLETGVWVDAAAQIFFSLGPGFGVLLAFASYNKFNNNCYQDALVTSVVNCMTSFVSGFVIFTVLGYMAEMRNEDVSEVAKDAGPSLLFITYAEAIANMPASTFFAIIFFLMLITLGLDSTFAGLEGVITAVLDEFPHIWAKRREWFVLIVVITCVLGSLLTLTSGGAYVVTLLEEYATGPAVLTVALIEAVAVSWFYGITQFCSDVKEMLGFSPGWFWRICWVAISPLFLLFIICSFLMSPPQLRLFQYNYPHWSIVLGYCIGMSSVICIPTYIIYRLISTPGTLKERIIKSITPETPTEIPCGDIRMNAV
Chain of Sodium-dependent dopamine transporter (Rattus norvegicus, UniProt P23977) (P23977 whole entry): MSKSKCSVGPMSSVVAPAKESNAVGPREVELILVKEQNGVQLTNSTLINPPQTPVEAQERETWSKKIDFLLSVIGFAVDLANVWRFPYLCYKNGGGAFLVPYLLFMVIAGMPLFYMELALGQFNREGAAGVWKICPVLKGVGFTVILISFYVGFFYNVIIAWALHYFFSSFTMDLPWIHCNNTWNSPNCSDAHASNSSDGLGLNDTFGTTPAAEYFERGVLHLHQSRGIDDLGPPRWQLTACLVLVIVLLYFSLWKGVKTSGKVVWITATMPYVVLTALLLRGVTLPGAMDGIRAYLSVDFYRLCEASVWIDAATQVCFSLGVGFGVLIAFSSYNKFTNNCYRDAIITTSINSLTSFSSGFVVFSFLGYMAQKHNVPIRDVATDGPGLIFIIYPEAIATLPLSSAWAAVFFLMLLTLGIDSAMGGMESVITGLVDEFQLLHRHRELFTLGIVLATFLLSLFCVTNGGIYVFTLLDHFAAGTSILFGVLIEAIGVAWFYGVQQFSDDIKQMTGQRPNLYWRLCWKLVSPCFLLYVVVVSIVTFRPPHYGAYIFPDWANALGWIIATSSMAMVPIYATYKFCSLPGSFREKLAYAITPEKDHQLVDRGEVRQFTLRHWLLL

Row | SMILES | Ki [1] [nM] | Ki [2] [nM] | Ratio Ki (Homo sapiens) | Ki [3] [nM] | Ki [4] [nM] | Ki [5] [nM] | Ki [6] [nM] | IC50 [7] [nM] | Selectivity ratio [8] | Activity (Mus musculus [9]) [%] | Stability (Liver) [%] | Activity (Mus musculus [10]) | Activity (Mus musculus [11]) [%] | Activity (Mus musculus [12]) [%]
1 | CN1C2CCC1[C@@H](c1cc(-c3ccccc3)no1)C(OC(c1ccc(F)cc1)c1ccc(F)cc1)C2 (single isomer, unassigned) | 413 | 14.4 | 6.5 | 183 | 1320 | 28 | 212 | – | – | – | – | – | – | –
2 | CCOC(=O)[C@@H]1C2CCC(C[C@@H]1OC(c1ccc(F)cc1)c1ccc(F)cc1)N2C[C@H](N)C(C)C (mixture of isomers) | 4470 | 53.8 | 7.1 | 1560 | 1370 | 221 | 1050 | – | – | – | – | – | – | –
3 | Cc1ccc(C2CC3CCC(C2c2cc(-c4ccc(Cl)cc4)no2)N3C)cc1 (stereo not drawn) | 887 | 8.55 | 9 | 242 | 29100 | 27 | 9.7 | – | – | – | – | – | – | –
4 | CC(C)[C@@H](N)CN1C2CCC1CC(NC(c1ccc(F)cc1)c1ccc(F)cc1)C2 (stereo partly drawn) | 2350 | 21 | – | – | 5400 | – | – | – | – | – | – | – | – | –
5 | Fc1ccc(C(OC2CC3CCC(C2)N3CC2CC2)c2ccc(F)cc2)cc1 (stereo not drawn) | 1640 | 24.6 | – | – | 1420 | – | – | 3960 | 161 | – | – | – | – | –
6 | CN1C2CCC1[C@@H](c1cc(-c3ccccc3)no1)[C@@H](OC(c1ccc(F)cc1)c1ccc(F)cc1)C2 (mixture of isomers) | 1100 | 60.8 | 2.4 | 3490 | 3830 | 1480 | 1300 | – | – | – | – | – | – | –
7 | CN(C)CCN1C2CCC1CC(OC(c1ccc(F)cc1)c1ccc(F)cc1)C2 (stereo not drawn) | 933 | 12 | 6.3 | 63 | 3150 | 10 | 47 | 8230 | 686 | < 50 | 88 | Active | 23 | 14
8 | Fc1ccc(C(OC2CC3CCC(C2)N3CCN2CCCCC2)c2ccc(F)cc2)cc1 (stereo not drawn) | 370 | 13.2 | – | – | 1460 | – | – | – | – | – | – | – | – | –
9 | CCOC(=O)[C@@H]1C2CCC(C[C@@H]1OC(c1ccc(F)cc1)c1ccc(F)cc1)N2CCc1c[nH]c2ccccc12 (mixture of isomers) | 1450 | 26.1 | – | 1080 | 746 | 147 | 944 | – | – | – | – | – | – | –
10 | Cc1ccc(-c2cc(C3C(c4ccc(Cl)cc4)CC4CCC3N4C)on2)cc1 (stereo not drawn) | 1170 | 10.7 | 4 | 140 | 23500 | 35 | 16 | – | – | – | – | – | – | –
11 | CN1C2CCC1[C@@H](c1cc(-c3ccc(F)cc3)no1)[C@@H](OC(c1ccc(F)cc1)c1ccc(F)cc1)C2 (mixture of isomers) | 1640 | 69.2 | – | – | 2990 | – | – | – | – | – | – | – | – | –
12 | Fc1ccc(C(NC2CC3CCC(C2)N3CCN2CCCCC2)c2ccc(F)cc2)cc1 (stereo not drawn) | 612 | 10.6 | – | – | 3780 | – | – | – | – | – | – | – | – | –
13 | C=C[C@@H]1C2CCC(C[C@@H]1OC(c1ccc(F)cc1)c1ccc(F)cc1)N2CCN(C)C (mixture of isomers) | – | 13.5 | – | – | 5100 | – | – | – | – | – | – | – | – | –
14 | Cc1ccc(-c2cc([C@@H]3C4CCC(C[C@@H]3OC(c3ccc(F)cc3)c3ccc(F)cc3)N4C)on2)cc1 (mixture of isomers) | 2710 | 93.5 | – | – | 4410 | – | – | – | – | – | – | – | – | –
15 | Fc1ccc(C(OC2CC3CCC(C2)N3CCc2c[nH]c3ccccc23)c2ccc(F)cc2)cc1 (stereo not drawn) | 7350 | 29.2 | 6.7 | 1700 | 490 | 253 | – | – | – | – | – | – | – | –
16 | CN1C2CCC1[C@@H](c1cc(-c3ccc(Cl)cc3)no1)[C@@H](OC(c1ccc(F)cc1)c1ccc(F)cc1)C2 (mixture of isomers) | 1580 | 66.6 | – | – | 756 | – | – | – | – | – | – | – | – | –
17 | CCOC(=O)[C@@H]1C2CCC(C[C@@H]1OC(c1ccc(F)cc1)c1ccc(F)cc1)N2CC1CC1 (mixture of isomers) | 555 | 12 | – | – | 3730 | – | – | – | – | – | – | – | – | –
18 | CN(C)CCN1C2CCC1CC(NC(c1ccc(F)cc1)c1ccc(F)cc1)C2 (stereo not drawn) | 4010 | 14.3 | 20 | 202 | 12000 | 16 | 40 | 5480 | 383 | – | – | – | – | –
19 | CC(C)[C@@H](N)CN1C2CCC1CC(OC(c1ccc(F)cc1)c1ccc(F)cc1)C2 (stereo partly drawn) | 2130 | 13.2 | 3.8 | 307 | 3870 | 81 | 133 | – | 345 | – | – | – | – | –
20 | CCCCN1C2CCC1CC(NC(c1ccc(F)cc1)c1ccc(F)cc1)C2 (stereo not drawn) | – | – | 15 | 355 | – | 24 | 62 | – | – | – | – | – | – | –
21 | NCCN1C2CCC1CC(OC(c1ccc(F)cc1)c1ccc(F)cc1)C2 (stereo not drawn) | 1420 | 5.59 | – | – | 4600 | – | – | – | – | – | – | – | – | –
